Test results taken from ChEMBL document CHEMBL1146584, “Renieramycin J, a highly cytotoxic tetrahydroisoquinoline alkaloid, from a marine sponge Neopetrosia sp” (J Nat Prod, 2003).
Activity calls are given as the source filed them. The calls are words filed in the database; no cut-off is given here.

Columns and labels:
[1] = test system: 3Y1 cell line; assay: Induction of morphological changes in rat 3Y1 cells assessed as cell shrinkage at 86 nM after 6 hrs by phase contrast microscopy; assay type: functional, cell-based
How it was run: (§1)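 Rat 3Y1 cells exposed to 86 nM; nucleoli (shrinkage or loss) and filopodial development inspected at 6 h.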

[2] = test system: 3Y1 cell line; assay: Induction of morphological changes in rat 3Y1 cells assessed as disappearance of nucleoli at 86 nM after 6 hrs by phase contrast microscopy; assay type: functional, cell-based; how it was run: as §1
[3] = test system: 3Y1 cell line; assay: Induction of morphological changes in rat 3Y1 cells assessed as filopodial development; assay type: functional, cell-based; how it was run: as §1
[4] = test system: 3Y1 cell line; assay: Induction of morphological changes in rat 3Y1 cells assessed as increase in dead cell number after 12 hrs by light microscopy; assay type: functional, cell-based
How it was run: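 3Y1 cells kept under continued exposure; cellular boundaries and dead-cell numbers inspected at 12 h and followed to day five under a light microscope.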

[5] = test system: 3Y1 cell line; assay: Induction of morphological changes in rat 3Y1 cells assessed as cell rounding at 1.7 uM after 6 hrs; assay type: functional, cell-based
How it was run: (§2)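 3Y1 cells exposed to 1.7 μM; cell rounding scored at 6 h, proportion of dead cells estimated within 24 h.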

[6] = test system: 3Y1; assay: Induction of morphological changes in rat 3Y1 cells assessed as cell death at 1.7 uM after 24 hrs; assay type: functional, cell-based; how it was run: as §2
[7] = Cytotoxicity against rat 3Y1 cells after 72 hrs by MTT assay; assay type: functional, cell-based; conditions: 3Y1, 72 h
[8] = test system: HeLa; assay: Cytotoxicity against human HeLa cells after 72 hrs by MTT assay; assay type: functional, cell-based
[9] = test system: P388; assay: Cytotoxicity against mouse P388 cells after 72 hrs by MTT assay; assay type: functional, cell-based; conditions: P388, 72 h
[10] = Induction of morphological changes in rat 3Y1 cells assessed as cell death at 1.7 uM after 24 hrs

In the case of `C/C=C(/C)C(=O)OC[C@H]1C2=C(C[C@H]3[C@H]4c5c(O)c(OC)c(C)c(O)c5[C@H](O)[C@@H]([C@H](O)N13)N4C)C(=O)C(C)=C(OC)C2=O` [RENIERAMYCIN J], the Activity [1] is reported as “Active”, the Activity [2] is reported as “Active” and the Activity [3] is reported as “Active”. The Activity [4] was “Active”, the Activity [5] was “Active” and the Activity [6] was “Active”. It also gave an IC50 [7] of 5.3 nM, an IC50 [8] of 12.3 nM and an IC50 [9] of 0.53 nM. It also gave an Activity [10] of 90%.
